Measurements from ChEMBL document CHEMBL1687740, “Cellular accumulation and pharmacodynamic evaluation of the intracellular activity of CEM-101, a novel fluoroketolide, against Staphylococcus aureus, Listeria monocytogenes, and Legionella pneumophila in human THP-1 macrophages” (Antimicrob Agents Chemother, 2009).
Converted amounts (≈) assume the structure as drawn. The source made the active and inactive calls. No cut-off for these calls is given here.

Key:
THP-1 [1] = experiment: Drug uptake in human THP1 cells after 24 hrs in presence of gemfibrozil; type: ADME, cell-based; conditions: thp-1, 24 h
How it was run: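 Accumulation at 37°C, 10 mg/liter drug, with gemfibrozil 250 μM for 24 h. Microbiological assay normalized to cell protein. n = 3.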

Staphylococcus aureus [2] = experiment: Antibacterial activity against methicillin-sensitive Staphylococcus aureus ATCC 25923 assessed as decrease of CFU after 24 hrs relative to initial inoculum; type: functional
How it was run: (§1)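 24-h concentration-response in Mueller-Hinton broth; original inoculum (0.97 ± 0.24) × 10⁶ CFU/ml. Hill equation fit (slope factor 1). Emax = log10 CFU decrease from inoculum extrapolated to infinite concentration. Cs = concentration giving CFU equal to inoculum, by graphical intrapolation. Counts under five taken as below detection. n = 3.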

Legionella pneumophila [3] = experiment: Antibacterial activity against Legionella pneumophila ATCC 33153 after 48 hrs; type: functional; conditions: ATCC 33153, 48 h
How it was run: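 L. pneumophila MIC determined in α-ketoglutarate-buffered yeast extract broth, read after 48 h incubation.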

Staphylococcus aureus [4] = experiment: Antibacterial activity against methicillin-sensitive Staphylococcus aureus ATCC 25923 assessed as decrease of CFU after 24 hrs; type: functional, organism-based; conditions: ATCC 25923, 24 h; how it was run: as §1
Staphylococcus aureus [5] = experiment: Antibacterial activity against methicillin-sensitive Staphylococcus aureus ATCC 25923 infected in human THP1 cells assessed as decrease of CFU after 24 hrs relative to initial inoculum; type: functional, THP-1
How it was run: (§2)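 THP-1 macrophages infected, non-phagocytosed bacteria removed, then exposed 24 h over a concentration range. Postphagocytosis inoculum (2.74 ± 0.55) × 10⁶ CFU/mg protein. Hill fit (slope 1). […] Cs = no change from inoculum, by graphical intrapolation. n = 3.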

Staphylococcus aureus [6] = experiment: Antibacterial activity against methicillin-sensitive Staphylococcus aureus ATCC 25923 assessed as decrease of CFU at 4 mg/liter; type: functional, organism-based
How it was run: (§3)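 Short-term 6-h time-kill in broth at pH 7.4 at fixed extracellular concentrations of 0.7 or 4 mg/liter; CFU followed over time; three independent experiments.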

Listeria monocytogenes [7] = experiment: Antibacterial activity against […] Listeria monocytogenes EGD assessed as decrease of CFU after 24 hrs relative to initial inoculum; type: functional, EGD-e
Legionella pneumophila [8] = experiment: Antibacterial activity against Legionella pneumophila infected in human THP1 cells assessed as concentration required to no apparent bacterial growth after 48 hrs
THP-1 [9] = experiment: Drug uptake in human THP1 cells at pH 6 to 7 after 30 mins; type: ADME, cell-based; conditions: thp-1, pH 6, 0.5 h
How it was run: (§4)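 30-min accumulation at 37°C, 10 mg/liter extracellular, in culture medium at varied pH. Microbiological drug assay normalized to cell protein, converted at 5 μl/mg protein. n = 3.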

Listeria monocytogenes [10] = experiment: Antibacterial activity against Listeria monocytogenes EGD after 24 hrs; type: functional
Legionella pneumophila [11] = experiment: Antibacterial activity against Legionella pneumophila infected in human THP1 cells assessed as decrease of CFU after 48 hrs; conditions: THP-1, 48 h
Staphylococcus aureus [12] = experiment: Antibacterial activity against methicillin-sensitive Staphylococcus aureus ATCC 25923 after 24 hrs; type: functional; conditions: ATCC 25923, 24 h
Staphylococcus aureus [13] = experiment: Antibacterial activity against methicillin-sensitive Staphylococcus aureus ATCC 25923 infected in human THP1 cells assessed as concentration required to no apparent bacterial growth after 24 hrs; type: functional, THP-1; how it was run: as §2
Staphylococcus aureus [14] = experiment: Antibacterial activity against methicillin-sensitive Staphylococcus aureus ATCC 25923 assessed as concentration required to no apparent bacterial growth after 24 hrs; type: functional; how it was run: as §1
Staphylococcus aureus [15] = experiment: Antibacterial activity against methicillin-sensitive Staphylococcus aureus ATCC 25923 infected in human THP1 cells assessed as decrease of intracellular CFU at 4 mg/liter; type: functional
How it was run: (§5)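 Phagocytosed bacteria in THP-1 macrophages exposed to a fixed extracellular concentration of 0.7 or 4 mg/liter; intracellular CFU followed over 6 h; three independent experiments.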

Staphylococcus aureus [16] = experiment: Antibacterial activity against methicillin-sensitive Staphylococcus aureus ATCC 25923 at pH 5.5 to 7.4 after 24 hrs; type: functional
Legionella pneumophila [17] = experiment: Antibacterial activity against Legionella pneumophila infected in human THP1 cells assessed as decrease of CFU after 48 hrs relative to initial inoculum
Staphylococcus aureus [18] = experiment: Antibacterial activity against methicillin-sensitive Staphylococcus aureus ATCC 25923 infected in human THP1 cells assessed as decrease of CFU after 24 hrs; type: functional, organism-based; conditions: ATCC 25923, THP-1, 24 h; how it was run: as §2
THP-1 [19] = experiment: Drug uptake in human THP1 cells after 2 hrs in presence of monensin; type: ADME, cell-based; conditions: thp-1, 2 h
How it was run: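 Accumulation at 37°C, 10 mg/liter drug, with monensin 50 μM for 2 h. Microbiological assay normalized to cell protein. n = 3.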

Listeria monocytogenes [20] = experiment: Antibacterial activity against […] Listeria monocytogenes EGD assessed as concentration required to no apparent bacterial growth after 24 hrs; type: functional, EGD-e
Listeria monocytogenes [21] = experiment: Antibacterial activity against […] Listeria monocytogenes EGD assessed as decrease of CFU after 24 hrs; type: functional, organism-based; conditions: EGD-e
Legionella pneumophila [22] = experiment: Antibacterial activity against Legionella pneumophila ATCC 33153 at pH 6.5 to 7.4 after 48 hrs; type: functional; conditions: ATCC 33153, 48 h
THP-1 [23] = experiment: Drug uptake in human THP1 cells at acidic pH after 30 mins; type: ADME, cell-based; conditions: thp-1, 0.5 h; how it was run: as §4
THP-1 [24] = experiment: Drug uptake in human THP1 cells after 24 hrs in presence of verapamil; type: ADME, cell-based; conditions: thp-1, 24 h
How it was run: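 Accumulation at 37°C, 10 mg/liter drug, with verapamil 150 μM for 24 h. Microbiological assay normalized to cell protein. n = 3.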

Listeria monocytogenes [25] = experiment: Antibacterial activity against Listeria monocytogenes EGD at pH 5.5 to 7.4 after 24 hrs; type: functional; conditions: EGD-e
Staphylococcus aureus [26] = experiment: Antibacterial activity against methicillin-sensitive Staphylococcus aureus ATCC 25923 by time kill study; type: functional; how it was run: as §3
THP-1 [27] = experiment: Drug uptake in human THP1 cells after 24 hrs relative to extracellular concentration; type: ADME, cell-based; conditions: thp-1, 24 h
How it was run: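 THP-1 cells incubated at 37°C with drug at 10 mg/liter extracellular, accumulation followed up to 24 h. Cell-associated drug assayed microbiologically with S. aureus ATCC 25923, normalized to cell protein (Folin-Ciocalteu/biuret) and converted at 5 μl/mg protein to the cellular/extracellular concentration ratio. n = 3.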

Staphylococcus aureus [28] = experiment: Antibacterial activity against methicillin-sensitive Staphylococcus aureus ATCC 25923 infected in human THP1 cells assessed as decrease of intracellular CFU at 0.7 mg/liter; type: functional, organism-based; conditions: THP-1; how it was run: as §5
Staphylococcus aureus [29] = experiment: Antibacterial activity against methicillin-sensitive Staphylococcus aureus ATCC 25923 assessed as decrease of CFU at 0.7 mg/liter; type: functional, organism-based; how it was run: as §3

Row | Compound | Drug uptake (THP-1 [1]) | log10cfu (Staphylococcus aureus [2]) | MIC (Legionella pneumophila [3]) [µg/mL] | EC50 (Staphylococcus aureus [4]) [µg/mL] | log10cfu (Staphylococcus aureus [5]) | log10cfu (Listeria monocytogenes [7]) | Activity (Legionella pneumophila [8]) [mg/L] | Drug uptake (THP-1 [9]) | MIC (Listeria monocytogenes [10]) [µg/mL] | EC50 (Legionella pneumophila [11]) [µg/mL] | MIC (Staphylococcus aureus [12]) [µg/mL] | Activity (Staphylococcus aureus [13]) [mg/L] | Activity (Staphylococcus aureus [14]) [mg/L] | MIC (Staphylococcus aureus [16]) | log10cfu (Legionella pneumophila [17]) | EC50 (Staphylococcus aureus [18]) [µg/mL] | Drug uptake (THP-1 [19]) | Activity (Listeria monocytogenes [20]) [mg/L] | Drug uptake (THP-1 [24]) | MIC (Listeria monocytogenes [25]) | other results
1 | CC[C@H]1OC(=O)[C@H](C)[C@@H](O[C@H]2C[C@@](C)(OC)[C@@H](O)[C@H](C)O2)[C@H](C)[C@@H](O[C@@H]2O[C@H](C)C[C@H](N(C)C)[C@H]2O)[C@](C)(O)C[C@@H](C)CN(C)[C@H](C)[C@@H](O)[C@]1(C)O [AZITHROMYCIN] | Active | -1 | 0.016 (≈ 0.0214 µM) | 0.12 (≈ 0.16 µM) | -0.29 | -0.81 | 2.9 | Active | 1 (≈ 1.34 µM) | 2.86 (≈ 3.82 µM) | 0.5 (≈ 0.668 µM) | 0.63 | 0.29 | inactive | -0.83 | 0.024 (≈ 0.032 µM) | Not Active | 11.6 | Active | inactive | Activity (Staphylococcus aureus [6]): Active; Activity (Staphylococcus aureus [15]; THP-1): inactive; EC50 (Listeria monocytogenes [21]): 2.66 µg/mL (≈ 3.55 µM); MIC (Legionella pneumophila [22]): 0.01 µg/mL (≈ 0.0134 µM); Drug uptake (THP-1 [23]): Not Active
2 | CC[C@H]1OC(=O)[C@H](C)[C@@H](O[C@H]2C[C@@](C)(OC)[C@@H](O)[C@H](C)O2)[C@H](C)[C@@H](O[C@@H]2O[C@H](C)C[C@H](N(C)C)[C@H]2O)[C@](C)(OC)C[C@@H](C)C(=O)[C@H](C)[C@@H](O)[C@]1(C)O [CLARITHROMYCIN] | Active | -1.41 |  | 0.8 (≈ 1.07 µM) | -0.18 |  |  |  |  |  |  | 0.84 | 1.32 | inactive |  | 0.046 (≈ 0.0615 µM) |  |  | Active | inactive | 
3 | CC[C@H]1OC(=O)[C@@](C)(F)C(=O)[C@H](C)[C@@H](O[C@@H]2O[C@H](C)C[C@H](N(C)C)[C@H]2O)[C@](C)(OC)C[C@@H](C)C(=O)[C@H](C)[C@H]2N(CCCCn3cc(-c4cccc(N)c4)nn3)C(=O)O[C@]12C [SOLITHROMYCIN] | Active | -1.37 | 0.004 (≈ 0.00473 µM) | 0.03 (≈ 0.0355 µM) | -0.86 | -0.66 | 0.018 | Active | 0.004 (≈ 0.00473 µM) | 0.052 (≈ 0.0615 µM) | 0.06 (≈ 0.071 µM) | 0.022 | 0.06 |  | -1.03 | 0.0068 (≈ 0.00805 µM) | Not Active | 0.11 | Active | 0.0039 µg/mL (≈ 0.00462 µM) | Time (Staphylococcus aureus [26]): 6 h; log10cfu (Staphylococcus aureus [15]): 1.5; fold change (FC) (THP-1 [27]): 350; MIC (Staphylococcus aureus [16]; ATCC 25923, 24 h): 0.06 µg/mL (≈ 0.071 µM); Activity (Staphylococcus aureus [28]): Active; EC50 (Listeria monocytogenes [21]): 0.02 µg/mL (≈ 0.0237 µM); Activity (Staphylococcus aureus [29]): Active; MIC (Legionella pneumophila [22]): 0.005 µg/mL (≈ 0.00592 µM); Drug uptake (THP-1 [23]): Not Active
4 | CC[C@H]1OC(=O)[C@H](C)C(=O)[C@H](C)[C@@H](O[C@@H]2O[C@H](C)C[C@H](N(C)C)[C@H]2O)[C@](C)(OC)C[C@@H](C)C(=O)[C@H](C)[C@H]2N(CCCCn3cnc(-c4cccnc4)c3)C(=O)O[C@]12C [TELITHROMYCIN] | Active | -1.23 |  | 1.78 (≈ 2.19 µM) | 0.04 |  |  |  |  |  |  | >50 | 3.4 | inactive |  | 0.11 (≈ 0.135 µM) |  |  | Active | inactive | 
